Reference: ChEMBL document CHEMBL3351262, “Design and synthesis of new benzimidazole-carbazole conjugates for the stabilization of human telomeric DNA, telomerase inhibition, and their selective action on cancer cells” (J Med Chem, 2014)
Activity calls are given as the source filed them. No cut-off for these calls is given here.

What was measured:
[1] = Binding affinity to human Hum21 [5'-G3(T2AG3)3-3'] G-quadruplex DNA at 0.4 uM in 10 mM pH 7.4 Tris-Hcl buffer containing 0.1 mM EDTA and 0.1 mM NaCl by fluorescence spectroscopy
[2] = Binding affinity to human Hum21 [5'-G3(T2AG3)3-3'] G-quadruplex DNA at 0.4 uM in 10 mM pH 7.4 Tris-Hcl buffer containing 0.1 mM EDTA and […] by fluorescence spectroscopy
Calf thymus DNA [3] = test: Binding affinity to calf thymus DNA at 0.4 uM in 10 mM pH 7.4 Tris-Hcl buffer containing 0.1 mM EDTA and 40 mM NaCl by fluorescence spectroscopy; assay type: nucleic-acid assay; conditions: Bos taurus
Method in brief: (§1)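 CT DNA was in the same Tris/EDTA buffer with 40 mM NaCl. 0.4 μM ligand was titrated with preformed DNA, incubated 10 min at 20 °C, and excited at 300 or 330 nm. Kd and binding stoichiometry n came from the emission titration.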

[4] = Displacement of thiazole orange from human Hum21 [5'-G3(T2AG3)3-3'] G-quadruplex DNA in presence of 10 mM pH 7.4 Tris-Hcl buffer containing 0.1 mM EDTA and […] by fluorescent intercalator displacement assay
[5] = Displacement of thiazole orange from calf thymus double stranded DNA in presence of 10 mM pH 7.4 Tris-Hcl buffer containing 0.1 mM EDTA and […] by fluorescent intercalator displacement assay; parameters: species or system Bos taurus
[6] = Displacement of thiazole orange from telomeric duplex DNA (unknown origin) in presence of 10 mM pH 7.4 Tris-Hcl buffer containing 0.1 mM EDTA and […] by fluorescent intercalator displacement assay
Homo sapiens [7] = species: Homo sapiens; test: Binding affinity to human Hum21 [5'-G3(T2AG3)3-3'] G-quadruplex DNA in 10 mM pH 7.4 Tris-Hcl buffer containing 0.1 mM EDTA and […] by CD spectroscopy
Homo sapiens [8] = species: Homo sapiens; test: Induction of formation of human Hum21 [5'-G3(T2AG3)3-3'] G-quadruplex DNA at [compound]/[DNA] ratio of 5 in 10 mM pH 7.4 Tris-Hcl buffer containing 0.1 mM EDTA and […] by CD spectroscopy
Method in brief: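 Hum21 was folded in the presence of ligand at the stated [L]:[DNA] ratio in 10 mM Tris-HCl pH 7.4, 0.1 mM EDTA, 0.1 M KCl or NaCl. Annealing was 95 °C for 5 min with slow cooling to 24 °C over 24 h. Topology was read from CD spectra recorded at 20 °C.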

Homo sapiens [9] = species: Homo sapiens; test: Binding affinity to human Hum21 [5'-G3(T2AG3)3-3'] G-quadruplex DNA assessed as change in melting temperature in 10 mM pH 7.4 Tris-Hcl buffer containing 0.1 mM EDTA and 0.1 mM NaCl […] (reference value: 7 to 10 degC)
Homo sapiens [10] = species: Homo sapiens; test: Binding affinity to human Hum21 [5'-G3(T2AG3)3-3'] G-quadruplex DNA assessed as change in melting temperature in 10 mM pH 7.4 Tris-Hcl buffer containing 0.1 mM EDTA and […] measured after 12 hrs by UV-Vis absorption sperctrometry (reference value: 7 to 13 degC)
Homo sapiens [11] = species: Homo sapiens; test: Stabilization of 32P-ATP labeled human Hum21 [5'-G3(T2AG3)3-3'] G-quadruplex DNA assessed as protection against S1 nuclease-mediated degradation at 2.5 to 5 uM pre-incubated for 4 hrs before S1 nuclease addition by PAGE method
Method in brief: (§2)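 5′-32P-labelled Hum21 was mixed with cold DNA and annealed in KCl; lanes were run in 50 mM KCl. G4 DNA was pre-incubated with ligand for 4 h. 2 μM DNA was digested with 20 U S1 nuclease for 2 min, quenched with acetate/CT DNA/EDTA stop buffer, and ethanol precipitated. Products ran on a 15% polyacrylamide urea sequencing gel beside an A+G ladder and were imaged by phosphorimager.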

HFF [12] = test: Cytotoxicity against HFF cells at 0.5 to 8 uM after 72 hrs by MTT assay; assay type: cell-based; conditions: human
Method in brief: (§3)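 Cells were seeded at 15.0 × 10³/well and grown 72 h to >70% confluency. They were treated with ligand or 0.1% DMSO in 10% FBS for 72 h at 37 °C, 5% CO2, then given fresh DMEM/10% FBS. MTT (5 mg/mL stock) was added for 4 h, formazan dissolved in DMSO, and read at 595 nm. Viability was normalized to untreated cells after DMSO-blank subtraction. Doses were run in triplicate, with at least three independent experiments.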

HEK-293T [13] = test: Cytotoxicity against transformed HEK293T cells at 0.5 to 8 uM after 72 hrs by MTT assay; assay type: functional, cell-based; conditions: Homo sapiens; method in brief: as §3
A549 [14] = test: Cytotoxicity against human A549 cells at 0.5 to 8 uM after 72 hrs by MTT assay; assay type: functional, cell-based; method in brief: as §3
HeLa [15] = test: Cytotoxicity against human HeLa cells at 0.5 to 8 uM after 72 hrs by MTT assay; assay type: functional, cell-based; method in brief: as §3
HEK-293T [16] = test: Cytotoxicity against transformed HEK293T cells after 72 hrs by MTT assay; assay type: functional, cell-based; conditions: Homo sapiens; method in brief: as §3
A549 [17] = test: Cytotoxicity against human A549 cells after 72 hrs by MTT assay; assay type: functional, cell-based; conditions: A549, 72 h; method in brief: as §3
HeLa [18] = test: Cytotoxicity against human HeLa cells after 72 hrs by MTT assay; assay type: functional, cell-based; method in brief: as §3
HeLa [19] = test: Induction of apoptosis in human HeLa cells at 10 uM after 12 hrs by Annexin V and propidium iodide staining based FACS analysis; assay type: functional
Method in brief: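 HeLa cells were seeded at 0.25 million per well, and after 24 h exposed to 10 μM ligand for 12 h. Cells were washed, trypsinized and resuspended in HEPES binding buffer (0.14 M NaCl, 2.5 mM CaCl2). They were stained with Annexin V-FITC and PI (final 1 μg/mL, 5 min), then analyzed by flow cytometry. Gated Annexin-only-positive cells were scored as apoptotic.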

[20] = Drug uptake in nucleus of human HeLa cells at 10 uM after 12 hrs by confocal microscopy; assay type: ADME, cell-based
Method in brief: (§4)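 Cells were grown on glass coverslips and treated with 10 μM ligand for 12 h. They were washed in DPBS, fixed in 4% paraformaldehyde for 10 min, and permeabilized with 0.1% Triton X-100 for 5 min. Nuclei were counterstained with propidium iodide. Blue ligand fluorescence and nuclear localization were imaged by confocal microscopy.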

[21] = Drug uptake in nucleus of human HeLa cells at 10 uM after 12 hrs by propidium iodide staining; assay type: ADME, cell-based; method in brief: as §4
[22] = Drug uptake in cytoplasm of HFF cells at 10 uM after 12 hrs by confocal microscopy; assay type: ADME, cell-based; conditions: human; method in brief: as §4
HeLa [23] = test: Induction of apoptosis in human HeLa cells assessed as nuclear fragmentation at 10 uM after 12 hrs by propidium iodide staining based FACS analysis; assay type: functional, cell-based
HFF [24] = test: Induction of apoptosis in HFF cells assessed as nuclear fragmentation at 10 uM after 12 hrs by propidium iodide staining based FACS analysis; assay type: cell-based; conditions: human
Calf thymus DNA [25] = test: Binding affinity to calf thymus DNA in 10 mM pH 7.4 Tris-Hcl buffer containing 0.1 mM EDTA and 40 mM NaCl by fluorescence spectroscopy; assay type: nucleic-acid assay, Bos taurus; method in brief: as §1
[26] = Selectivity index, ratio of Kd for calf thymus DNA to Kd for human Hum21 [5'-G3(T2AG3)3-3'] G-quadruplex DNA
Method in brief: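 Selectivity is the ratio of fluorescence-titration Kd for CT DNA (Tris-HCl pH 7.4, 40 mM NaCl, 0.1 mM EDTA) to Kd for preformed Hum21 G4 DNA (Tris-HCl pH 7.4, 0.1 M NaCl/KCl, 0.1 mM EDTA).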

[27] = biological target: T1, Telomerase reverse transcriptase (Homo sapiens, UniProt O14746); test: Inhibition of telomerase isolated form human A549 cells by TRAP-LIG assay
T1 sequence (O14746 whole entry): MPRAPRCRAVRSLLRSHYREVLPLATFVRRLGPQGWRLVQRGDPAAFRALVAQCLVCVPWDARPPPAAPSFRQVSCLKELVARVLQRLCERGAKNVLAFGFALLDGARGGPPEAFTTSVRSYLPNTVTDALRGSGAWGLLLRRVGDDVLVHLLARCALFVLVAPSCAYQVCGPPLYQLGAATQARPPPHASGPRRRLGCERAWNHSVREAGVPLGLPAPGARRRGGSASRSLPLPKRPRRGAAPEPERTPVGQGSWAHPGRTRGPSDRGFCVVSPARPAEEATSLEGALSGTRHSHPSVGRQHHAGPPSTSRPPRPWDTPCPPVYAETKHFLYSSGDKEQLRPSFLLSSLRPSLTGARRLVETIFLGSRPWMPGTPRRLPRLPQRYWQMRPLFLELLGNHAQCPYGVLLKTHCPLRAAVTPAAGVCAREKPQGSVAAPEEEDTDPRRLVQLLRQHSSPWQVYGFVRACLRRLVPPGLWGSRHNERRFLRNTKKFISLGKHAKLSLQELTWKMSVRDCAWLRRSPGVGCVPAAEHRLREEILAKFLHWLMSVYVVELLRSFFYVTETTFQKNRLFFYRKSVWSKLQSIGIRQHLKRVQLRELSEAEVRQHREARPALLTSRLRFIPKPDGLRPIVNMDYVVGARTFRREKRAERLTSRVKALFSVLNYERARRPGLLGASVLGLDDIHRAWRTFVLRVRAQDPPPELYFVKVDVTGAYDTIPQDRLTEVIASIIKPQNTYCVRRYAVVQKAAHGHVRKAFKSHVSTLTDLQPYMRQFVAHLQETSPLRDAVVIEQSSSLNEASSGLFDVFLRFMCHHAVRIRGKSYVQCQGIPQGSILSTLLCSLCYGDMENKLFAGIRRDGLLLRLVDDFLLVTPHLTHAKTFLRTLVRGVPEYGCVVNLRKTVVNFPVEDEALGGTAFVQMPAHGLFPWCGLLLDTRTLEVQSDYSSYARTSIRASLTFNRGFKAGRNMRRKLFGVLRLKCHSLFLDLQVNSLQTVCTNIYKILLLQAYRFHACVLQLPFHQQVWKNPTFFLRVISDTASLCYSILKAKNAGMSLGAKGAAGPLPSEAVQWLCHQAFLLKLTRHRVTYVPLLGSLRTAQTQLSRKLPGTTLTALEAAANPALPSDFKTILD

HeLa [28] = test: Cytotoxicity against human HeLa cells at 2 and 5 uM after 15 days by MTT assay
[29] = biological target: T1, Telomerase reverse transcriptase; test: Total inhibition of telomerase isolated form human A549 cells by TRAP-LIG assay
HEK-293T [30] = test: Cytotoxicity against transformed HEK293T cells at 2 and 5 uM after 15 days by MTT assay; conditions: Homo sapiens
Calf thymus DNA [31] = test: Binding affinity to calf thymus DNA in 10 mM pH 7.4 Tris-Hcl buffer containing 0.1 mM EDTA and 40 mM NaCl by CD spectroscopy; conditions: Bos taurus
[32] = Binding affinity to human Hum21 [5'-G3(T2AG3)3-3'] G-quadruplex DNA at 5 uM in 10 mM pH 7.4 Tris-Hcl buffer containing 0.1 mM EDTA and 0.1 M KCl by UV-Vis absorption sperctrometry
[33] = Binding affinity to human Hum21 [5'-G3(T2AG3)3-3'] G-quadruplex DNA at 5 uM in 10 mM pH 7.4 Tris-Hcl buffer containing 0.1 mM EDTA and 0.1 M NaCl by UV-Vis absorption sperctrometry
Homo sapiens [34] = species: Homo sapiens; test: Stabilization of 32P-ATP labeled human Hum21 [5'-G3(T2AG3)3-3'] G-quadruplex DNA assessed as protection against S1 nuclease-mediated degradation at 2.5 to 7.5 uM pre-incubated for 4 hrs before S1 nuclease addition by PAGE method; method in brief: as §2

| Kd [1] [µM] | Kd [2] [µM] | Activity (Calf thymus DNA [3]) | DC50 [4] [µM] | Activity (Homo sapiens [7]) | Activity (Homo sapiens [8]) | ΔTm (Homo sapiens [9]) [°C] | ΔTm (Homo sapiens [10]) [°C] | Ratio [26] | IC50 [27] [µM] | concentration giving total telomerase inhibition [29] [µM] | Activity (Calf thymus DNA [31]) | Kd [32] [µM] | Kd [33] [µM] | DC50 [5] | DC50 [6] | Compound | Activity (HFF [12]) | Kd (Calf thymus DNA [25]) [µM] | inhibition (HeLa [28]) | inhibition (HEK-293T [30]) | other results |
| --- | --- | --- | --- | --- | --- | --- | --- | --- | --- | --- | --- | --- | --- | --- | --- | --- | --- | --- | --- | --- | --- |
| 0.08 | 0.03 | inactive | 1.12 | Active | Active | 15 | 19 | 500 | 0.6 | 1 | inactive | 0.03 | 0.05 | – | – | CN1CCN(CCCCn2c3ccc(-c4nc5cc(N6CCN(CCO)CC6)ccc5[nH]4)cc3c3cc(-c4nc5cc(N6CCN(CCO)CC6)ccc5[nH]4)ccc32)CC1 | Non-toxic | 25 | Active | Active | DC50 ([5]; read-out: DC50): 7.71 µM; DC50 ([6]; read-out: DC50): > 8 µM; Activity (Homo sapiens [11]): Active; Activity (HEK-293T [13]): Active; Activity (A549 [14]): Active; Activity (HeLa [15]): Active; IC50 (HEK-293T [16]): 8 µM; IC50 (A549 [17]): 8 µM; IC50 (HeLa [18]): 8 µM; Activity (HeLa [19]): 55%; Drug uptake [20]: Active; Drug uptake [21]: Active; Drug uptake [22]: Active; Activity (HeLa [23]): Active; Activity (HFF [24]): Non-toxic |
| 0.15 | 0.1 | inactive | 0.61 | Active | inactive | 12 | 16 | 576 | 0.9 | 1 | inactive | 0.13 | 0.34 | Not Active | Not Active | CN1CCN(CCCCn2c3ccc(-c4nc5cc(N6CCN(C)CC6)ccc5[nH]4)cc3c3cc(-c4nc5cc(N6CCN(C)CC6)ccc5[nH]4)ccc32)CC1 | Non-toxic | 196 | Active | Active | Activity (Homo sapiens [34]): Active; Activity (HEK-293T [13]): Active; Activity (A549 [14]): Active; Activity (HeLa [15]): Active; IC50 (HEK-293T [16]): 8 µM; IC50 (A549 [17]): 8 µM; IC50 (HeLa [18]): 8 µM; Activity (HeLa [19]): 25%; Drug uptake [20]: Active; Drug uptake [21]: Active; Drug uptake [22]: Active; Activity (HeLa [23]): Active; Activity (HFF [24]): Non-toxic |
| 0.19 | – | inactive | 1.01 | Active | – | 8 | 7 | 650 | 1.6 | 3 | inactive | 0.33 | 0.48 | Not Active | Not Active | CN1CCN(CCCCn2c3ccc(-c4nc5cc(N6CCOCC6)ccc5[nH]4)cc3c3cc(-c4nc5cc(N6CCOCC6)ccc5[nH]4)ccc32)CC1 | – | 312 | Active | Active | – |
| 0.18 | 0.15 | inactive | 1.36 | Active | – | 10 | 10 | 234 | 1.8 | 3 | Active | 0.23 | 0.38 | Not Active | Not Active | CN1CCN(CCCCn2c3ccc(-c4nc5cc(-c6nc7cc(N8CCN(C)CC8)ccc7[nH]6)ccc5[nH]4)cc3c3cc(-c4nc5cc(-c6nc7cc(N8CCN(C)CC8)ccc7[nH]6)ccc5[nH]4)ccc32)CC1 | – | 89 | Active | Active | – |
